Results taken from paper PMC5601358 (Journal of Medicinal Chemistry, 2017).

Tests used:
[1] = target: T1, human adenosine A3 receptor (Homo sapiens, UniProt P0DMS8); experiment: Radioligand competition association assay with [3H]34; format: binding; details: for residence time: read-out: RT (residence time)
T1 sequence (P0DMS8 1-318): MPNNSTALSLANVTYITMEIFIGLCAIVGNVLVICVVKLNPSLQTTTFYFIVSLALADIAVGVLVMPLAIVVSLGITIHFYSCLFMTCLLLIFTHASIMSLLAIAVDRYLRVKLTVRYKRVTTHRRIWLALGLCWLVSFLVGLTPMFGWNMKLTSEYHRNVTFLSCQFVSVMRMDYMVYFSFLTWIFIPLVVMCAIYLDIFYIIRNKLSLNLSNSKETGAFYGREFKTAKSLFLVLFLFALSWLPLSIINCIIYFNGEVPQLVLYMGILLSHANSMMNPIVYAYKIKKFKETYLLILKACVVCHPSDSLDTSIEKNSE

[2] = target: T2, hA3R stably expressed on CHO cell membranes (Homo sapiens, UniProt P0DMS8); experiment: [35S]GTPγS binding assay, 2-Cl-IB-MECA-stimulated, Schild analysis; format: biochemical; details: for Mode of antagonism: 2-Cl-IB-MECA concentration-effect curves, antagonist at 30-, 100-, 300-fold Ki; for Schild slope: Coincubation with 2-Cl-IB-MECA 30 min, 25 °C
T2 sequence (P0DMS8 1-318): T1 sequence (P0DMS8 1-318)
In short: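 CHO membranes stably expressing human A3 receptor (15 μg) in 50 mM Tris-HCl, 5 mM MgCl2, 1 mM EDTA, 0.05% BSA, 1 mM DTT, pH 7.4, with 1 μM GDP and 5 μg saponin. Agonist 0.1 nM–10 μM plus ~0.3 nM [35S]GTPγS (final). DMSO ≤0.1%. Basal: untreated membranes; maximum: 10 μM agonist. GF/B filtration, scintillation counting. Curves normalized and combined, n ≥ 3.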

[3] = target: T1, human adenosine A3 receptor; experiment: Radioligand displacement assay with [3H]34; format: binding; details: 25 °C, [3H]34, hA3R stably expressed on CHO cell membranes, n ≥ 3

CCCn1c(=O)c2c(nc3cc(OC)ccn32)n(Cc2ccccc2)c1=O [Compound 1, 1-Benzyl-8-methoxy-3-propyl-1H,3H-pyrido[2,1-f]purine-2,4-dione] gave a koff [1] of 0.00032 s⁻¹, a kon [1] of 850000 M⁻¹ s⁻¹ and a residence time [1] of 52 ± 0.3 min.
COc1ccn2c(c1)nc1c2c(=O)n(CC2CC2)c(=O)n1Cc1ccc(Cl)c(Cl)c1 [Compound 31, 3-(Cyclopropylmethyl)-1-(3,4-dichlorobenzyl)-8-methoxypyrido[2,1-f]purine-2,4(1H,3H)-dione] was tested, and the koff [1] was 5.3e-05 s⁻¹, the kon [1] was 100000 M⁻¹ s⁻¹ and the residence time [1] was 391 ± 137 min.
For COc1ccn2c(c1)nc1c2c(=O)[nH]c(=O)n1Cc1ccccc1 [Compound 5, 1-Benzyl-8-methoxy-1H,3H-pyrido[2,1-f]purine-2,4-dione], the Mode of antagonism [2] was “surmountable antagonism”, the Schild slope [2] was 1.0 ± 0.2 and the koff [1] was 0.014 s⁻¹. For the same compound, the kon [1] was 530000 M⁻¹ s⁻¹ and the residence time [1] was 2.2 ± 1.4 min.
COc1ccn2c(c1)nc1c2c(=O)n(CC2CC2)c(=O)n1Cc1cccc(Cl)c1 [Compound 29, 1-(3-Chlorobenzyl)-3-(cyclopropylmethyl)-8-methoxypyrido[2,1-f]purine-2,4(1H,3H)-dione] was tested, and the koff [1] was 0.00047 s⁻¹, the kon [1] was 820000 M⁻¹ s⁻¹ and the residence time [1] was 36 ± 5.5 min.
With CCc1ccc(Cn2c(=O)n(CC3CC3)c(=O)c3c2nc2cc(OC)ccn23)cc1 [Compound 26, 3-(Cyclopropylmethyl)-1-(4-ethylbenzyl)-8-methoxypyrido[2,1-f]purine-2,4(1H,3H)-dione] the “pKi ± SEM” value [3] was 9.2 ± 0.04.
CCCCCCCn1c(=O)c2c(nc3cc(OC)ccn32)n(Cc2ccccc2)c1=O [Compound 11, 1-Benzyl-3-heptyl-8-methoxypyrido[2,1-f]purine-2,4(1H,3H)-dione] gave a koff [1] of 6.2e-05 s⁻¹, a kon [1] of 420000 M⁻¹ s⁻¹ and a residence time [1] of 278 ± 45 min.
COc1ccc(Cn2c(=O)n(CC3CC3)c(=O)c3c2nc2cc(OC)ccn23)cc1 [Compound 28, 3-(Cyclopropylmethyl)-8-methoxy-1-(4-methoxybenzyl)pyrido[2,1-f]purine-2,4(1H,3H)-dione] was tested, and the koff [1] was 7.8e-05 s⁻¹, the kon [1] was 480000 M⁻¹ s⁻¹ and the residence time [1] was 250 ± 72 min.
For C=CCn1c(=O)c2c(nc3cc(OC)ccn32)n(Cc2ccccc2)c1=O [Compound 12, 3-Allyl-1-benzyl-8-methoxypyrido[2,1-f]purine-2,4(1H,3H)-dione], the “pKi ± SEM” value [3] was 8.3 ± 0.1.
For COc1ccn2c(c1)nc1c2c(=O)n(CC(C)(C)C)c(=O)n1Cc1ccccc1 [Compound 18, 1-Benzyl-8-methoxy-3-(3-neopentyl)-1H,3H-pyrido[2,1-f]purine-2,4-dione], the koff [1] was 0.00011 s⁻¹, the kon [1] was 550000 M⁻¹ s⁻¹ and the residence time [1] was 250 ± 147 min.
CCCCCCn1c(=O)c2c(nc3cc(OC)ccn32)n(Cc2ccccc2)c1=O [Compound 10, 1-Benzyl-3-hexyl-8-methoxypyrido[2,1-f]purine-2,4(1H,3H)-dione] gave a koff [1] of 8.2e-05 s⁻¹, a kon [1] of 230000 M⁻¹ s⁻¹ and a residence time [1] of 213 ± 35 min. For the same compound, the “pKi ± SEM” value [3] was 8.6 ± 0.1.
COc1ccn2c(c1)nc1c2c(=O)n(CC(C)C)c(=O)n1Cc1ccccc1 [Compound 17, 1-Benzyl-3-isobutyl-8-methoxypyrido[2,1-f]purine-2,4(1H,3H)-dione] showed a koff [1] of 0.0002 s⁻¹, a kon [1] of 780000 M⁻¹ s⁻¹ and a residence time [1] of 148 ± 102 min.
For COc1ccn2c(c1)nc1c2c(=O)n(CC2CC2)c(=O)n1Cc1ccccc1 [Compound 2, 1-Benzyl-3-(cyclopropylmethyl)-8-methoxypyrido[2,1-f]purine-2,4(1H,3H)-dione], the koff [1] was 6e-05 s⁻¹, the kon [1] was 2.8e+06 M⁻¹ s⁻¹ and the residence time [1] was 315 ± 105 min.
COc1ccn2c(c1)nc1c2c(=O)n(CC2CC2)c(=O)n1Cc1ccc(Cl)cc1 [Compound 30, 1-(4-Chlorobenzyl)-3-(cyclopropylmethyl)-8-methoxypyrido[2,1-f]purine-2,4(1H,3H)-dione] showed a koff [1] of 0.00082 s⁻¹, a kon [1] of 3e+06 M⁻¹ s⁻¹ and a residence time [1] of 20 ± 0.5 min.
Compound COCCn1c(=O)c2c(nc3cc(OC)ccn32)n(Cc2ccccc2)c1=O [Compound 15, 1-Benzyl-8-methoxy-3-(2-methoxyethyl)-1H,3H-pyrido[2,1-f]purine-2,4-dione] has a koff [1] of 0.00063 s⁻¹, a kon [1] of 430000 M⁻¹ s⁻¹ and a residence time [1] of 27 ± 2.6 min. The “pKi ± SEM” value [3] was 7.7 ± 0.2.
For COc1cccc(Cn2c(=O)n(CC3CC3)c(=O)c3c2nc2cc(OC)ccn23)c1 [Compound 27, 3-(Cyclopropylmethyl)-8-methoxy-1-(3-methoxybenzyl)pyrido[2,1-f]purine-2,4(1H,3H)-dione], the Mode of antagonism [2] was “insurmountable antagonism”, the Schild slope [2] was 0.9 ± 0.2 and the koff [1] was 4.7e-05 s⁻¹. The kon [1] was 480000 M⁻¹ s⁻¹ and the residence time [1] was 376 ± 58 min.
For CCCCCn1c(=O)c2c(nc3cc(OC)ccn32)n(Cc2ccccc2)c1=O [Compound 9, 1-Benzyl-8-methoxy-3-pentyl-1H,3H-pyrido[2,1-f]purine-2,4-dione], the koff [1] was 0.0006 s⁻¹, the kon [1] was 1.1e+06 M⁻¹ s⁻¹ and the residence time [1] was 28 ± 2.2 min.
